# Data taken from ChEMBL document CHEMBL5724801, “EUbOPEN Chemogenomics Library - Multiplex” (2024).
# Several values for one entry are separate records, joined by “and”; a condition that tells them apart may be missing. Identical values can stand only once.
# Tested on: HEK-293T
# Assay: Multiplex assay against HEK293T
# Type: toxicity, cell-based
# Conditions: human
# How it was run: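 Cells were classed with CellPathfinder machine-learning gating, first as Hoechst high-intensity objects or normal cells, then (normal cells) as healthy, pyknosed or fragmented nuclei, and finally (pyknosed cells) as mitotic or apoptotic. Staining of live cells at seeding used Hoechst33342, BioTracker Green Microtubule Cytoskeleton Dye, MitoTracker Red and Annexin V Alexa Fluor 680, with imaging on a CQ1 microscope at 37°C and 5% CO2 after compound addition. Tubulin, mitochondrial-mass and membrane-permeability phenotypes are per cents of healthy-nucleus cells.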
# [1] = 12 h, 1 µM, compound concentration 1 uM
# [2] = 12 h, 10 µM, compound concentration 10 uM
# [3] = 24 h, 1 µM, compound concentration 1 uM
# [4] = 24 h, 10 µM, compound concentration 10 uM
# [5] = 48 h, 1 µM, compound concentration 1 uM
# [6] = 48 h, 10 µM, compound concentration 10 uM
structure (smiles),measurement,setting,value
NCCc1cn(S(=O)(=O)c2c(Cl)nc3sccn23)c2ccccc12.O=C(O)C(=O)O,Population Apoptotic (%),[1],37% and 52%
same,Population Fragmented Nuclei (%),[1],5% and 8%
same,Population Healthy Nuclei (%),[1],83% and 78%
same,Population Hoechst High Intensity Objects (%),[1],7% and 8%
same,Population Membrane Permeable-Phenotype (%),[1],0%
same,Population Mitochondria Different-Phenotype (%),[1],53% and 66%
same,Population Mitotic Cells (%),[1],62% and 47%
same,Population Normal (%),[1],92% and 91%
same,Population Pyknosed Nuclei (%),[1],11% and 13%
same,Population Tubulin-Different-Phenotype (%),[1],40% and 34%
same,Total Cell Count,[1],446 and 316
same,Population Apoptotic (%),[2],63% and 64%
same,Population Fragmented Nuclei (%),[2],8%
same,Population Healthy Nuclei (%),[2],49% and 67%
same,Population Hoechst High Intensity Objects (%),[2],22% and 25%
same,Population Membrane Permeable-Phenotype (%),[2],0%
same,Population Mitochondria Different-Phenotype (%),[2],96% and 97%
same,Population Mitotic Cells (%),[2],36% and 35%
same,Population Normal (%),[2],77% and 74%
same,Population Pyknosed Nuclei (%),[2],42% and 23%
same,Population Tubulin-Different-Phenotype (%),[2],88% and 82%
same,Total Cell Count,[2],292 and 209
same,Population Apoptotic (%),[3],33% and 41%
same,Population Fragmented Nuclei (%),[3],9% and 12%
same,Population Healthy Nuclei (%),[3],79% and 78%
same,Population Hoechst High Intensity Objects (%),[3],6% and 4%
same,Population Membrane Permeable-Phenotype (%),[3],1%
same,Population Mitochondria Different-Phenotype (%),[3],28% and 46%
same,Population Mitotic Cells (%),[3],66% and 58%
same,Population Normal (%),[3],93% and 95%
same,Population Pyknosed Nuclei (%),[3],11% and 8%
same,Population Tubulin-Different-Phenotype (%),[3],26% and 19%
same,Total Cell Count,[3],585 and 438
same,Population Apoptotic (%),[4],74% and 75%
same,Population Fragmented Nuclei (%),[4],14%
same,Population Healthy Nuclei (%),[4],37% and 62%
same,Population Hoechst High Intensity Objects (%),[4],34%
same,Population Membrane Permeable-Phenotype (%),[4],2%
same,Population Mitochondria Different-Phenotype (%),[4],83% and 95%
same,Population Mitotic Cells (%),[4],25% and 24%
same,Population Normal (%),[4],65%
same,Population Pyknosed Nuclei (%),[4],48% and 22%
same,Population Tubulin-Different-Phenotype (%),[4],44% and 76%
same,Total Cell Count,[4],310 and 195
same,Population Apoptotic (%),[5],23% and 47%
same,Population Fragmented Nuclei (%),[5],16% and 12%
same,Population Healthy Nuclei (%),[5],77% and 82%
same,Population Hoechst High Intensity Objects (%),[5],3% and 5%
same,Population Membrane Permeable-Phenotype (%),[5],0% and 1%
same,Population Mitochondria Different-Phenotype (%),[5],22% and 23%
same,Population Mitotic Cells (%),[5],76% and 52%
same,Population Normal (%),[5],96% and 94%
same,Population Pyknosed Nuclei (%),[5],6% and 5%
same,Population Tubulin-Different-Phenotype (%),[5],19% and 14%
same,Total Cell Count,[5],972 and 678
same,Population Apoptotic (%),[6],53% and 78%
same,Population Fragmented Nuclei (%),[6],27% and 19%
same,Population Healthy Nuclei (%),[6],24% and 47%
same,Population Hoechst High Intensity Objects (%),[6],62% and 47%
same,Population Membrane Permeable-Phenotype (%),[6],11% and 1%
same,Population Mitochondria Different-Phenotype (%),[6],74% and 75%
same,Population Mitotic Cells (%),[6],46% and 21%
same,Population Normal (%),[6],37% and 52%
same,Population Pyknosed Nuclei (%),[6],47% and 33%
same,Population Tubulin-Different-Phenotype (%),[6],55% and 52%
same,Total Cell Count,[6],294 and 212
COc1cc(Nc2ncc3c(n2)-c2ccc(Cl)cc2C(c2c(F)cccc2OC)=NC3)ccc1C(=O)O [ALISERTIB],Population Apoptotic (%),[1],38% and 61%
same,Population Fragmented Nuclei (%),[1],3% and 7%
same,Population Healthy Nuclei (%),[1],88% and 85%
same,Population Hoechst High Intensity Objects (%),[1],5% and 7%
same,Population Membrane Permeable-Phenotype (%),[1],0%
same,Population Mitochondria Different-Phenotype (%),[1],44% and 69%
same,Population Mitotic Cells (%),[1],61% and 38%
same,Population Normal (%),[1],94% and 93%
same,Population Pyknosed Nuclei (%),[1],7%
same,Population Tubulin-Different-Phenotype (%),[1],46% and 49%
same,Population Apoptotic (%),[2],61% and 88%
same,Population Fragmented Nuclei (%),[2],8% and 9%
same,Population Healthy Nuclei (%),[2],74% and 72%
same,Population Hoechst High Intensity Objects (%),[2],9% and 15%
same,Population Membrane Permeable-Phenotype (%),[2],0%
same,Population Mitochondria Different-Phenotype (%),[2],80% and 82%
same,Population Normal (%),[2],90% and 84%
same,Population Pyknosed Nuclei (%),[2],16% and 17%
same,Population Tubulin-Different-Phenotype (%),[2],68% and 54%
same,Population Apoptotic (%),[3],50% and 47%
same,Population Fragmented Nuclei (%),[3],10% and 9%
same,Population Healthy Nuclei (%),[3],82% and 81%
same,Population Hoechst High Intensity Objects (%),[3],3% and 9%
same,Population Membrane Permeable-Phenotype (%),[3],0%
same,Population Mitochondria Different-Phenotype (%),[3],25% and 47%
same,Population Mitotic Cells (%),[3],50% and 52%
same,Population Normal (%),[3],96% and 90%
same,Population Pyknosed Nuclei (%),[3],7% and 9%
same,Population Tubulin-Different-Phenotype (%),[3],31% and 30%
same,Population Apoptotic (%),[4],54% and 56%
same,Population Fragmented Nuclei (%),[4],8% and 12%
same,Population Healthy Nuclei (%),[4],74% and 55%
same,Population Membrane Permeable-Phenotype (%),[4],0% and 1%
same,Population Mitochondria Different-Phenotype (%),[4],75% and 86%
same,Population Mitotic Cells (%),[4],45% and 43%
same,Population Normal (%),[4],93% and 65%
same,Population Pyknosed Nuclei (%),[4],16% and 31%
same,Population Tubulin-Different-Phenotype (%),[4],64% and 50%
same,Population Apoptotic (%),[5],31% and 57%
same,Population Fragmented Nuclei (%),[5],14% and 16%
same,Population Healthy Nuclei (%),[5],79% and 77%
same,Population Membrane Permeable-Phenotype (%),[5],0%
same,Population Mitochondria Different-Phenotype (%),[5],14% and 27%
same,Population Mitotic Cells (%),[5],68% and 42%
same,Population Normal (%),[5],96% and 84%
same,Population Pyknosed Nuclei (%),[5],5%
same,Population Tubulin-Different-Phenotype (%),[5],17% and 24%
same,Population Apoptotic (%),[6],48% and 82%
same,Population Fragmented Nuclei (%),[6],13% and 19%
same,Population Healthy Nuclei (%),[6],78% and 61%
same,Population Membrane Permeable-Phenotype (%),[6],0% and 4%
same,Population Mitochondria Different-Phenotype (%),[6],57% and 73%
same,Population Normal (%),[6],94% and 67%
same,Population Pyknosed Nuclei (%),[6],7% and 19%
same,Population Tubulin-Different-Phenotype (%),[6],42% and 38%
CC(/C=C1\SC(=S)N(CCCC(=O)Nc2ccc(C(=O)O)c(O)c2)C1=O)=C\c1ccccc1,Population Apoptotic (%),[1],34% and 50%
same,Population Fragmented Nuclei (%),[1],6%
same,Population Healthy Nuclei (%),[1],81% and 84%
same,Population Hoechst High Intensity Objects (%),[1],6%
same,Population Membrane Permeable-Phenotype (%),[1],0%
same,Population Mitochondria Different-Phenotype (%),[1],41% and 62%
same,Population Mitotic Cells (%),[1],65% and 50%
same,Population Normal (%),[1],93%
same,Population Pyknosed Nuclei (%),[1],11% and 8%
same,Population Tubulin-Different-Phenotype (%),[1],31% and 20%
same,Total Cell Count,[1],422 and 389
same,Population Apoptotic (%),[2],43% and 51%
same,Population Fragmented Nuclei (%),[2],5%
same,Population Healthy Nuclei (%),[2],76% and 79%
same,Population Hoechst High Intensity Objects (%),[2],7%
same,Population Membrane Permeable-Phenotype (%),[2],0%
same,Population Mitochondria Different-Phenotype (%),[2],45% and 49%
same,Population Mitotic Cells (%),[2],56% and 48%
same,Population Normal (%),[2],92%
same,Population Pyknosed Nuclei (%),[2],18% and 15%
same,Population Tubulin-Different-Phenotype (%),[2],35% and 26%
same,Total Cell Count,[2],313 and 327
same,Population Apoptotic (%),[3],27% and 31%
same,Population Fragmented Nuclei (%),[3],9% and 7%
same,Population Healthy Nuclei (%),[3],79% and 83%
same,Population Hoechst High Intensity Objects (%),[3],4% and 7%
same,Population Membrane Permeable-Phenotype (%),[3],0%
same,Population Mitochondria Different-Phenotype (%),[3],28% and 52%
same,Population Mitotic Cells (%),[3],72% and 68%
same,Population Normal (%),[3],95% and 92%
same,Population Pyknosed Nuclei (%),[3],10% and 8%
same,Population Tubulin-Different-Phenotype (%),[3],26% and 21%
same,Total Cell Count,[3],604 and 491
same,Population Apoptotic (%),[4],33% and 39%
same,Population Fragmented Nuclei (%),[4],8%
same,Population Healthy Nuclei (%),[4],75% and 79%
same,Population Hoechst High Intensity Objects (%),[4],5% and 6%
same,Population Membrane Permeable-Phenotype (%),[4],0%
same,Population Mitochondria Different-Phenotype (%),[4],34% and 40%
same,Population Mitotic Cells (%),[4],66% and 60%
same,Population Normal (%),[4],94% and 93%
same,Population Pyknosed Nuclei (%),[4],16% and 12%
same,Population Tubulin-Different-Phenotype (%),[4],31% and 20%
same,Total Cell Count,[4],369 and 422
same,Population Apoptotic (%),[5],23% and 19%
same,Population Fragmented Nuclei (%),[5],13% and 14%
same,Population Healthy Nuclei (%),[5],79%
same,Population Hoechst High Intensity Objects (%),[5],2% and 5%
same,Population Membrane Permeable-Phenotype (%),[5],1% and 0%
same,Population Mitochondria Different-Phenotype (%),[5],16% and 26%
same,Population Mitotic Cells (%),[5],76% and 80%
same,Population Normal (%),[5],97% and 94%
same,Population Pyknosed Nuclei (%),[5],7% and 6%
same,Population Tubulin-Different-Phenotype (%),[5],14% and 13%
same,Total Cell Count,[5],998 and 673
same,Population Apoptotic (%),[6],24% and 39%
same,Population Fragmented Nuclei (%),[6],9% and 11%
same,Population Healthy Nuclei (%),[6],79% and 82%
same,Population Hoechst High Intensity Objects (%),[6],3% and 5%
same,Population Membrane Permeable-Phenotype (%),[6],2%
same,Population Mitochondria Different-Phenotype (%),[6],25% and 23%
same,Population Mitotic Cells (%),[6],75% and 60%
same,Population Normal (%),[6],96% and 94%
same,Population Pyknosed Nuclei (%),[6],10% and 6%
same,Population Tubulin-Different-Phenotype (%),[6],22% and 24%
same,Total Cell Count,[6],479 and 555
